Here are results for three molecules from ChEMBL document CHEMBL4808187, “Antiarrhythmic Hit to Lead Refinement in a Dish Using Patient-Derived iPSC Cardiomyocytes” (J Med Chem, 2021).

Activity calls are given as the source filed them. The rule behind the calls is not given here.

Data set [1] is described as follows: Metabolic stability in human liver S9 fraction assessed as compound remaining at 50 uM after 1 hr by HPLC method. Conditions: read-out: Stabilty. The format is ADME, subcellular. In short, it runs like this: (§1)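 Human liver microsomes (0.4–0.5 mg protein) or S-9 (1 mg) with 50 μM compound in 50 mM potassium phosphate pH 7.4 plus NADPH-generating system, 37 °C shaking for 0, 7, 15, 30, 60 min; stopped with cold acetonitrile; HPLC C18, isocratic water/acetonitrile with 0.05% TFA, UV 275.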

Data set [2] can be described thus: Metabolic stability in human liver microsomes assessed as compound remaining at 50 uM after 1 hr by HPLC method. It counts as ADME, Microsome. Conditions: read-out: Stabilty. In short, it runs like this: as §1
Data set [3] in a line: Tmax in Sprague-Dawley rat at 5 mg/kg, iv measured upto 25 hrs by LCMS analysis. The format is ADME, organism-based. To be noted: in vivo.
A short description of data set [4]: Tmax in Sprague-Dawley rat at 25 mg/kg, po measured upto 25 hrs by LCMS analysis. The format is ADME, organism-based. Conditions: in vivo.
A short description of data set [5]: Cmax in Sprague-Dawley rat at 5 mg/kg, iv measured upto 25 hrs by LCMS analysis. It counts as ADME, organism-based. The arrangement: route intravenous, dose 5 mg/kg, time <=25. Conditions: in vivo.
The nature of data set [6]: Cmax in Sprague-Dawley rat at 25 mg/kg, po measured upto 25 hrs by LCMS analysis. The format is ADME, organism-based. Conditions: in vivo. Set-up: route oral, dose 25 mg/kg, time <=25.
Data set [7] in a line: AUC in Sprague-Dawley rat at 5 mg/kg, iv measured upto 25 hrs by LCMS analysis. The format is ADME, organism-based. The arrangement: route intravenous, dose 5 mg/kg, time <=25. Conditions: in vivo.
A short description of data set [8]: AUC in Sprague-Dawley rat at 25 mg/kg, po measured upto 25 hrs by LCMS analysis. The format is ADME, organism-based. The arrangement: route oral, dose 25 mg/kg, time <=25. To be noted: in vivo.
A short description of data set [9]: Half life in Sprague-Dawley rat at 5 mg/kg, iv measured upto 25 hrs by LCMS analysis. Conditions: in vivo. The format is ADME, organism-based.
The nature of data set [10]: Half life in Sprague-Dawley rat at 25 mg/kg, po measured upto 25 hrs by LCMS analysis. To be noted: in vivo. It counts as ADME, organism-based.
Data set [11] is described as follows: Oral bioavailability in Sprague-Dawley rat at 25 mg/kg measured upto 25 hrs by LCMS analysis. The format is ADME, organism-based. Conditions: in vivo.
Data set [12] is described as follows: Toxicity in ip dosed BALB/c mouse assessed as lethal dose. The format is organism-based. To be noted: in vivo.
A short description of data set [13]: Toxicity in BALB/c mouse assessed as behavioral effects at 100 mg/kg, ip monitored for 30 mins. It counts as organism-based. To be noted: in vivo, 0.5 h. In short, it runs like this:
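Adult male BALB/c mice, four per compound, 100 mg/kg i.p.; behaviour (lethargy, immobilization, seizures, shaking) observed for 30 min; lethality recorded at 24 h.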

The next data set relates to Heart. Put plainly: Antiarrhythmic activity in H2O2-perfused Sprague-Dawley rat heart assessed as resolution of arrhythmias to normal sinus rhythm at 10 uM after 30 to 40 mins. The format is functional, tissue-based. Conditions: time 30-40 min. In short, it runs like this: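 Perfused ex vivo hearts from aged rats; continuous perfusion of H2O2 (0.1 mM) induces EADs and ectopic beats progressing to VT/VF; test compound perfused at 10 μM with H2O2 still present; rhythm followed for conversion to sinus rhythm.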

Data set [14] in a line: Toxicity in BALB/c mouse assessed as lethargy at 100 mg/kg, ip monitored for 30 mins. It counts as organism-based. To be noted: in vivo, 0.5 h.
The nature of data set [15]: Toxicity in BALB/c mouse assessed as central nervous system effects at 100 mg/kg, ip. It counts as organism-based. Conditions: in vivo.
The nature of data set [16]: Antiarrhythmic activity in patient-derived hiPSC-CMs carrying LQT3 mutation assessed as cessation dose for cell beating. It counts as functional, Homo sapiens, iPSC-CM.
Data set [17] in a line: Antiarrhythmic activity in patient-derived hiPSC-CMs carrying LQT3 mutation assessed as shortening of action potential duration. To be noted: ipsc-cm; read-out: EC50. It counts as functional, Homo sapiens.
Data set [18] in a line: Antiarrhythmic activity in patient-derived hiPSC-CMs carrying LQT3 mutation assessed as fold shortening of action potential duration relative to control. The format is functional, Homo sapiens, iPSC-CM.
The nature of data set [19]: Antiarrhythmic activity in patient-derived hiPSC-CMs carrying LQT3 mutation assessed as shortening dose of action potential. It counts as functional, Homo sapiens, iPSC-CM.
Data set [20] can be described thus: Antiarrhythmic activity in hiPSC-CMs assessed as cessation dose of cell beating. To be noted: human, ipsc-cm.
A short description of data set [21]: Antiarrhythmic activity in hiPSC-CMs assessed as dose for induction of early after depolarizations. To be noted: human, ipsc-cm.
Data set [22] in a line: Antiarrhythmic activity in hiPSC-CMs assessed as fold prolongation of action potential relative to control. Conditions: human, ipsc-cm.
Data set [23] in a line: Inhibition of sodium channel (unknown origin) expressed in HEK cells assessed as reduction in late inward sodium current by automated patch clamp method. The format is cell-based. To be noted: Homo sapiens, HEK293. (In general: Patch clamp records ionic current or voltage across a cell membrane.)
The nature of data set [24]: Inhibition of sodium channel (unknown origin) expressed in HEK cells assessed as reduction in peak sodium current by automated patch clamp method. It counts as cell-based. Conditions: Homo sapiens, HEK293.
A short description of data set [25]: Inhibition of potassium channel (unknown origin) expressed in CHO cells assessed as reduction in potassium current by automated patch clamp method. The format is cell-based.
For a further data set, the species on record is Homo sapiens. Put plainly: Selectivity index, ratio of IC50 for potassium channel (unknown origin) expressed in HEK cells assessed as reduction in potassium current to IC50 for sodium channel (unknown origin) expressed in HEK cells assessed as reduction in late inward sodium current. The format is cell-based.

For orientation: Tmax means the time at which the peak concentration occurs. The term Cmax denotes the peak of the concentration-time curve. By AUC is commonly meant concentration integrated over time. Read a high AUC as more exposure. What is called bioavailability is the share of a dose that reaches the circulation, judged against a reference dose that is usually intravenous. A lower bioavailability goes with poor availability. By LD50 is commonly meant the dose expected to kill half of the subjects tested. Take `Cl.N[C@@H](COc1ccccc1C(F)(F)F)c1ccccc1`: the remaining at 1 h, 50 µM in data set [1] and in data set [2] was over 95% each time. Besides, the time of peak concentration (Tmax) in [3] was 0.18 h; in [4] it was 1.5 h. Moreover, the values for the Cmax in data set [5] and in data set [6] were 249 ng/mL and 258 ng/mL, respectively. Also, the AUC turned out to be 280 ng·h/mL in data set [7] and 1556 ng·h/mL in [8]. Besides, the t1/2 came out at 1.2 h in data set [9] and 5.3 h in data set [10]. Besides, the bioavailability in data set [11] was found to be 100%. In addition, the 50% lethal dose (LD50) in [12] is over 200 mg/kg. In data set [13], the Activity entry is given as “Non-Toxic”. The result in the data set with Heart was Active.
Turning to `Cl.N[C@H](COc1ccccc1C(F)(F)F)c1ccccc1`, the remaining at 1 h, 50 µM in [1] and in [2] was over 95% each time. Also, the Tmax in data set [3] was 0.17 h; in [4] it was 1.5 h. For the same molecule, the values for the Cmax in [5] and in [6] were 219 ng/mL and 226 ng/mL, respectively. For the same molecule, the values for the AUC in [7] and in data set [8] were 407 ng·h/mL and 1008 ng·h/mL, respectively. For the same molecule, the values for the t1/2 in [9] and in data set [10] were 3.8 h and 6.5 h, respectively. In [11], this molecule gave a bioavailability of 42%. For the same molecule, the LD50 in data set [12] was over 200 mg/kg. The Activity result in data set [14] and in data set [15] was “Toxic” throughout.
In general, EC50 refers to the concentration that produces a half-maximal response. By IC50 is commonly meant the point on the concentration scale where inhibition reaches its midpoint. In the case of `Cc1ccc(C)c(OCC(N)C2CC2)c1.Cl` (centres undefined), the Activity was determined as 200 µM in data set [16], 66 µM in [19], 200 µM in data set [20] and 66 µM in data set [21]. Besides, the concentration for a half-maximal effect (EC50) in data set [17] was determined as 0.022 µM. Also, the “fold change (FC)” value is reported as 1.11 in [18] and 1.686 in data set [22]. Further, the figures for the IC50 in data set [23], in [24] and in [25] were 51.8 µM, 162 µM and 98 µM, respectively. For the same molecule, in the data set listed under Homo sapiens, the Ratio IC50 is 1.9.
